Assay results taken from ChEMBL document CHEMBL4513216, “Probing the Open Global Health Chemical Diversity Library for Multistage-Active Starting Points for Next-Generation Antimalarials” (ACS Infect Dis, 2020).

Assay: Toxicity liver stage against HepG2, at 10uM
Assay type: cell-based
Set-up: test concentration 10 uM, cell line HepG2-A16-CD81EGFP
Conditions: human, HepG2-A16-CD81EGFP cells; read-out: INHIBITION
Procedure, shortened: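 Uninfected HepG2-A16-CD81EGFP cells, 3 × 10^3 per well, 1536-well, plated on prespotted compound at 10 μM final, parasite-free screening media added to match infected plates; puromycin 10 μM positive, DMSO 0.5% negative; run in parallel with 48 h PbLuc assay at 37 °C, 5% CO2; viability by CellTiter-Glo luminescence, normalized to controls.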

Compound	cytotoxicity at 10 µM [%]
CCOCC(=O)NCCc1nc(C2CC2)cc(C(F)(F)F)n1	1.01
COC(=O)c1sccc1S(=O)(=O)N1CCC(Oc2cccc(C)n2)CC1	6.48
CCN(CC)C(=O)Cn1c(C)cc2nc(SC)n(CC(C)C)c(=O)c21	-12.8
COC[C@@]12CCO[C@@H]1CCN(C(=O)Cc1ccccc1F)C2	-7.27
CCCN(C(=O)CS(=O)(=O)c1ccccc1)c1cccc(C)c1	2.08
O=C(O)Cn1nc(C2CC2)c2c(-c3ccco3)ccnc21	-3.96
Cn1nc(C(=O)N2CCCC2)c(F)c1NC(=O)Cc1ccccc1	1.41
CCn1nccc1CNC(=O)C1CCCC1	-18.5
Cn1ccc(C(=O)N2CCCC2c2cc[nH]n2)n1 (stereo unspecified)	-1.26
CC(C)C(=O)N1CCC(c2nc3ccccn3c2NC(C)(C)C)CC1	5.86
CC(=O)N1CCC(CCc2ccnc(NC(=O)c3ccccn3)c2)CC1	0.15
O=C(NCc1ccccc1)C1CN(c2ccccn2)CCO1 (stereo unspecified)	-2.44
O=C(CCn1c(C(F)F)cc2cccnc21)NC1CC1	-1.71
Cc1cc(C)nc(C2CCN(C(=O)CCn3nnc4ccccc43)C2)n1 (stereo unspecified)	-0.834
O=C(c1cccc2cccnc12)N1CC[C@@]2(CCCO2)[C@@H](O)C1	-23.8
Cc1nc(C2CCCN2C(=O)Cc2ccc3c(c2)OCO3)nc(O)c1C (stereo unspecified)	-34.9
Nc1cncc(C(=O)N2Cc3ccccc3OC3(CCOCC3)C2)c1	11.9
CC(=O)N1CCC(c2nccnc2Nc2ncc(C)s2)CC1	10.1
O=C(Cc1ccsc1)N1CCOC(c2nc(-c3ncccn3)no2)C1 (stereo unspecified)	-7.83
CNc1ncc(CN2CCC(c3nnsc3S(C)(=O)=O)CC2)cn1	-0.085
COc1ccc(CN2CCC(c3cc(O)nc(C)n3)C2)c(F)c1 (stereo unspecified)	0.442

Compound	cytotoxicity at 10 µM [%]
Cc1oc(-c2ccco2)nc1CN1CCc2cnc(C(C)C)nc2C1	0.0371
CSc1c[nH]nc1NS(=O)(=O)c1cc(F)ccc1Cl	-7.23
Cc1cnn(CC(C)Nc2nc3ccccc3o2)c1 (stereo unspecified)	-9.49
c1cc(NCc2ccsc2)cc(-c2nnc[nH]2)c1	-54.5
CC(C)N(C(=O)Cn1cc(Cl)cn1)c1ccccc1	-1.18
N#CCCN(Cc1cccnc1)C(=O)c1ccn(-c2ccccc2)n1	13.9
Cc1nc(C)c(S(=O)(=O)NC(=O)c2ccsc2)s1	-6.85
CCCn1cc(NC2CCSCC2)cn1	-1.88
CCOC(=O)N1CCN(C(=O)C2CC(=O)N(c3ccccc3Br)C2)CC1 (stereo unspecified)	-7.22
Cc1nnc(CN(C)C2CCN(CCc3cccs3)C2)n1C (stereo unspecified)	-3.67
CNS(=O)(=O)CC1CCCN1C(=O)c1ccc2cc[nH]c2c1 (stereo unspecified)	-0.651
O=c1c2cccnc2cnn1CC(O)c1ccc(Br)cc1 (stereo unspecified)	-2.59
CCc1noc(CS(=O)(=O)CC=C(C)C)n1	5.41
O=S(=O)(NCc1cccnc1OC1CCCC1)N1CCCCC1	-3.82
COCc1cc(N(CC(F)F)C2CC2)n2ncnc2n1	-3.94
Cc1ccc(-c2nnc(C(C)N3CCc4cncnc4C3)o2)cc1 (stereo unspecified)	0.776
Cc1nc(CN(C)c2cc(N3CCCC3CO)ncn2)cs1 (stereo unspecified)	4.53
CC(C)C(C(=O)N1CCCN(Cc2cnn(C)c2)CC1)n1cncn1 (stereo unspecified)	-4.52
Cc1cc(C(=O)N2CCC[C@]3(C[C@@H](OCC4CC4)CO3)C2)no1	-78.9
Cc1csc2ncc(-c3ccnc(N4CCCC[C@@H]4CO)n3)c(=O)n12	9.12
O=C(c1cnc(-c2cccnc2)nc1)N1CCC(c2ccncc2)CC1	-13.7

Compound	cytotoxicity at 10 µM [%]
CCCc1nnc2sc(C3CCN(CC)CC3)nn12	4.6
Cc1ccccc1CN1CCN(C(=O)CCn2ccccc2=O)CC1	3.57
Cn1c(CN2CCCC(Cn3cc(CCO)nn3)C2)cc2ccccc21 (stereo unspecified)	-0.849
Cn1cc(Cl)c(CN2CCCC(Cn3cc(CO)nn3)C2)n1 (stereo unspecified)	1.18
CCc1ncc(C(=O)N(C)C(C)c2ccc3c(c2)OCCO3)cn1 (stereo unspecified)	-2.96
CCn1c(C2CCN(C(=O)c3cc(CC(C)C)on3)CC2)nn(C)c1=O	-3.89
CC(C)Oc1ccc2c(NC(=O)[C@H](C)O)nn(CC(F)(F)F)c2c1	-4.87
OC1CCCN(CCNc2ncc(Cl)cc2F)C1 (stereo unspecified)	8.81
CCc1nc(C)sc1CN1CC[C@@](O)(CCOC)[C@H](C)C1	-1.18
Cc1ccc(F)c(C(=O)N2C[C@@H](C(=O)O)[C@H](c3ccncc3)C2)c1Cl	-2.37
CCCN1CCN(C(=O)c2ccnc(N)c2)[C@H]2CS(=O)(=O)C[C@H]21	2.77
Cc1c(C(=O)N(C)c2ccccc2)cccc1N(C)S(C)(=O)=O	6.36
CCC(Oc1ccc(N(C)S(C)(=O)=O)cc1)C(=O)N(C)C (stereo unspecified)	-4.97
Cc1ncccc1OC1(C(=O)NCCCN2CCOCC2)CCNCC1	-10.8
CC(C)C(=O)N1CCN(C(=O)c2cc(C(C)C)on2)[C@H]2CS(=O)(=O)C[C@H]21	-19
CCc1cc(O)nc(C2CCCN2C(=O)c2cccnc2)n1 (stereo unspecified)	-1.54
Cc1ncc2c(n1)CN(Cc1nnc(-c3ccccc3)o1)CC2	-9.77
Cc1nc(C)n(CC2CN(Cc3cscn3)CCO2)n1 (stereo unspecified)	-4.22
COCCNC(=O)Nc1ccc(-n2cncn2)c(C(F)(F)F)c1	-5.92
Fc1ccc(-c2cnc(CN3CCn4c(nnc4C4CC4)C3)o2)cc1	-13.4
CN(C)C(=O)CS(=O)(=O)Cc1cc(Cl)c2c(c1)OCCCO2	-5.08

Compound	cytotoxicity at 10 µM [%]
COc1ccc(OCCCNC(=O)NCc2csc(C)n2)cc1	-7.54
CCc1cccc(N2CCC(NC(=O)c3ccc(=O)[nH]n3)CC2)c1	5.8
CNC(=O)NC(=O)Cn1cc(-c2ccccc2)cn1	3.37
CCc1nccn1C1CCCN(C(=O)Cc2cn3ccccc3n2)C1 (stereo unspecified)	-2.72
Cc1cnn(CC2CCCN2C(=O)c2nccc3ccccc23)c1 (stereo unspecified)	-2.14
CNS(=O)(=O)c1ccc(CNC(=O)NCC2CCOC2)cc1 (stereo unspecified)	-2.65
COc1cccc(CN2CCCC(c3nn(C)c4nccnc34)C2)c1 (stereo unspecified)	-11.2
CNC(=O)[C@H]1C[C@@H]2CCN(c3nnc(C)s3)C[C@@H]2O1	-75.7
O=C(Nc1cccc(CNCc2ccsc2)c1)C1CC1	-10.7
CC(C)c1nn(C)c(N(C)C)c1CNCc1cccc(CN(C)C)c1	-4.22
COc1cc(CNCC(O)c2ccc(C)cc2)cc2c1OCCO2 (stereo unspecified)	-6.61
CN(C)CC(=O)N1CCOC2(CCCN(c3ncccc3F)C2)C1 (stereo unspecified)	-9.84
OCCOCc1ncn2c1CN(Cc1cccs1)CCC2	-82.9
O=C(O)CC1CN(Cc2ccccc2)CCO1 (stereo unspecified)	6.54
Cc1cc(CN2C[C@@H]3COC[C@H](C(=O)N4CCCCO4)[C@@H]3C2)no1	-77.9
COc1ccccc1CCNC(=O)C1CCC(Cn2cnnn2)CC1 (stereo unspecified)	1.61
Cc1cc(C)cc(N2CCN(C(=O)CCN3C[C@H]4CC[C@@H]3C4)CC2=O)c1	-4.76
C=c1ncsc1=C1NN=C(C2CCCN2C(=O)CCn2ccc(C)n2)O1 (stereo unspecified)	1.66
